Molecules are shown by their SMILES. Calls of active or inactive are those of the source. The rule behind the calls is not given here.

Data set [1] can be described thus: Drug metabolism in MeOH/PBS solution assessed as […] release at 40 uM irradiated with 60 mW laser light by amperometric detection assay. The data set is classed as functional. The procedure, abridged:
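NO release was profiled in MeOH/PBS (20/80) at 40 µM under visible light irradiation (λexc = 405 nm), using an optically matched solution of a model NO photodonor for comparison.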

The subject of data set [2] is Staphylococcus aureus. The experiment in a line: Bactericidal activity against Staphylococcus aureus ATCC 6538 assessed as log reduction in colony forming units at 0.25 mM after 30 mins under dark condition by time kill assay. It is filed as functional. Put shortly: (§1)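 Time-kill assay with the agent at 0.25 mM final in 5% EtOH/PBS, made from a 0.5 mM solution in 10% EtOH/PBS. Samples ran in duplicate, kept in the dark or illuminated, alongside PBS and 5% EtOH/PBS vehicle controls. Viable bacteria were counted as CFU/mL at set times and expressed as % and log reduction.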

For data set [3], the system named is Escherichia coli. The experiment in a line: Bactericidal activity against Escherichia coli ATCC 10536 assessed as reduction in colony forming units at 0.25 mM irradiated with 450 mW xenon light after 30 mins by time kill assay. Also on record: scale not given: the % may be the effect or the level left. The data set is classed as functional. The procedure, abridged:
as §1

Data set [4] relates to Staphylococcus aureus. The experiment in a line: Bactericidal activity against Staphylococcus aureus ATCC 6538 assessed as reduction in bacterial count at 0.25 mM irradiated with 450 mW xenon light up to 30 mins by time kill assay. It is filed as functional, organism-based. Put shortly:
as §1

Data set [5] in a line: Drug metabolism in MeOH/PBS solution assessed as […] release by measuring shift in maximum absorption wavelength at 40 uM irradiated with 60 mW laser light by UV-vis absorption spectra analysis. It is filed as functional.
For data set [6], the system named is Escherichia coli. The experiment in a line: Bactericidal activity against Escherichia coli ATCC 10536 assessed as log reduction in colony forming units at 0.25 mM irradiated with 450 mW xenon light after 30 mins by time kill assay. The data set is classed as functional. The procedure, abridged: as §1
Data set [7] relates to Escherichia coli. Put plainly: Bactericidal activity against Escherichia coli ATCC 10536 assessed as reduction in bacterial count at 0.25 mM after 30 mins under dark condition by time kill assay. It is filed as functional, organism-based. The procedure, abridged: as §1
The test system of data set [8] is Staphylococcus aureus. The experiment in a line: Bactericidal activity against Staphylococcus aureus ATCC 6538 assessed as reduction in bacterial count at 0.25 mM irradiated with 450 mW xenon light after 10 mins by time kill assay relative to control. The data set is classed as functional. Also on record: scale not given: the % may be the effect or the level left. Put shortly: as §1

The subject of data set [9] is Staphylococcus aureus. Put plainly: Bactericidal activity against Staphylococcus aureus ATCC 6538 assessed as log reduction in colony forming units at 0.25 mM irradiated with 450 mW xenon light after 10 mins by time kill assay. The data set is classed as functional. Put shortly: as §1
The test system of data set [10] is Staphylococcus aureus. Put plainly: Bactericidal activity against Staphylococcus aureus ATCC 6538 assessed as reduction in bacterial count at 0.25 mM irradiated with 450 mW xenon light after 20 mins by time kill assay relative to control. Details: scale not given: the % may be the effect or the level left. The data set is classed as functional. The procedure, abridged:
as §1

Data set [11] in a line: Cytotoxicity against human skin fibroblasts at 0.25 mM irradiated with 450 mW xenon light measured after 30 mins. To be noted: 0.5 h, 250 µM.
Data set [12] has as its system Staphylococcus aureus. Put plainly: Bactericidal activity against Staphylococcus aureus ATCC 6538 assessed as reduction in bacterial count at 0.25 mM after 30 mins under dark condition by time kill assay relative to control. The data set is classed as functional. Also on record: scale not given: the % may be the effect or the level left. Put shortly: as §1
The subject of data set [13] is Staphylococcus aureus. The experiment in a line: Bactericidal activity against Staphylococcus aureus ATCC 6538 assessed as log reduction in colony forming units at 0.25 mM irradiated with 450 mW xenon light after 20 mins by time kill assay. It is filed as functional. Put shortly:
as §1

The nature of data set [14]: Drug metabolism in MeOH/PBS solution assessed as […] release at 170 uM irradiated with 60 mW laser light by amperometric detection assay. The data set is classed as functional. The procedure, abridged:
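NO release followed during continuous visible-light irradiation at λexc 405 nm of optically matched solutions in MeOH/PBS (20/80), with the model donor at 170 µM; release profile recorded over irradiation time.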

As to `C[N+](C)(CCO)CCCOc1c2cc(CNc3ccc([N+](=O)[O-])c(C(F)(F)F)c3)cc1Cc1cc(CNc3ccc([N+](=O)[O-])c(C(F)(F)F)c3)cc(c1O)Cc1cc(CNc3ccc([N+](=O)[O-])c(C(F)(F)F)c3)cc(c1OCCC[N+](C)(C)CCO)Cc1cc(CNc3ccc([N+](=O)[O-])c(C(F)(F)F)c3)cc(c1O)C2.[Br-].[Br-]`, the Drug metabolism result in data set [1] and in data set [5] was “Metabolite detected” in each case. Also, the Activity with Staphylococcus aureus [2] is 1.96 log10CFU/ml; in the data set with Escherichia coli [3] it was 93.5%; in the data set with Escherichia coli [6] it was 1.2 log10CFU/ml; with Staphylococcus aureus [8] it was 99.2%; with Staphylococcus aureus [9], 2.1 log10CFU/ml; with Staphylococcus aureus [10], more than 99.95%. In addition, the Activity in data set [11] is reported as less than 15%; in the data set on Staphylococcus aureus [12], 98.9%; with Staphylococcus aureus [13], more than 3.31 log10CFU/ml. In the data set with Staphylococcus aureus [4], the result was Active. Further, the result in the data set on Escherichia coli [7] was inactive.
Consider `NCCCNc1ccc([N+](=O)[O-])c(C(F)(F)F)c1`, for which the Drug metabolism result in [14] is recorded as “Metabolite detected”.

Source of the values: ChEMBL document CHEMBL4190337, “Design, Synthesis, and Antibacterial Activity of a Multivalent Polycationic Calix[4]arene-NO Photodonor Conjugate” (ACS Med Chem Lett, 2017).
